Target: DNA-(apurinic or apyrimidinic site) endonuclease (Homo sapiens, UniProt P27695)
Assay: Inhibition of full length human APE1 assessed as reduction in endonuclease activity by measuring DNA cleavage of abasic sites using 6-FAM labelled two annealed oligonucleotides as AP site mimic substrate by fluorescence-based assay
Outline: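 Purified full-length APE1 (0.25-1.25 nM) added at once to 50 nM annealed duplex: 5'-6-FAM-labelled AP-site-mimic strand paired with a quencher-labelled strand. Buffer 50 mM Tris, 1 mM MgCl2, 50 mM NaCl, pH 7.5. Compound in triplicate, 10-point 1:2 dilution from 100 μM. Fluorescence from cleavage read kinetically at five 1-min intervals. Reaction rate compared with DMSO vehicle.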

DNA-(apurinic or apyrimidinic site) endonuclease, sequence (P27695 whole entry): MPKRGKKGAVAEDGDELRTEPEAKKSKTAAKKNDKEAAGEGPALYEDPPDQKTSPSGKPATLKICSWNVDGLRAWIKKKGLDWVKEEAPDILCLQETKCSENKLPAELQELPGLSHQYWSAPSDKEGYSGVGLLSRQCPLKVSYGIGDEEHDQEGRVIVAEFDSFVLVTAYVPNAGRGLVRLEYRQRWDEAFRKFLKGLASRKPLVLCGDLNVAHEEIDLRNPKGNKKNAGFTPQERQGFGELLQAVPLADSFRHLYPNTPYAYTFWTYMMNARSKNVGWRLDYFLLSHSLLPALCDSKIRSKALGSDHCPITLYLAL

| Compound | IC50 |
| --- | --- |
| Cc1ccc(S(=O)(=O)n2cccc2[C@@H]2NC(=O)[C@H](Cc3c[nH]c4ccccc34)NC(=O)C(Oc3ccccc3)CCOC(=O)C/C=C/[C@@H]2C)cc1 (some centres not stated) | 5.4 µM |
| Cc1ccc(S(=O)(=O)n2cccc2[C@@H]2NC(=O)[C@H](Cc3c[nH]c4ccccc34)NC(=O)C(c3ccccc3)CCOC(=O)C/C=C/[C@@H]2C)cc1 (some centres not stated) | 1.2 µM |

— BindingDB's records for doi:10.1021/acs.jmedchem.8b01529 (Boston University, 2019)
